Measured values from ChEMBL document CHEMBL5500387, “Design, synthesis of combretastatin A-4 piperazine derivatives as potential antitumor agents by inhibiting tubulin polymerization and inducing autophagy in HCT116 cells” (Eur J Med Chem, 2024).

What was measured:
A549 [1] = experiment: Induction of apoptosis in human A549 cells assessed as live cells at 0.1 uM measured after 24 hrs by Annexin V-APC/PI staining based flow cytometry analysis (reference value: 96.91%); assay type: functional
A549 [2] = experiment: Induction of apoptosis in human A549 cells assessed as late apoptotic cells at 0.1 uM measured after 24 hrs by Annexin V-APC/PI staining based flow cytometry analysis (reference value: 0.86%); assay type: functional
HCT-116 [3] = experiment: Induction of cell cycle arrest in human HCT-116 cells assessed as accumulation of cells at S phase at 0.3 uM measured after 24 hrs by PI/RNase staining based flow cytometry analysis (reference value: 38.29%); assay type: functional
HCT-116 [4] = experiment: Induction of autophagy in human HCT-116 cells assessed as downregulation of p62 protein level measured after 24 hrs by Western blot analysis; assay type: functional, cell-based; conditions: dose 0.1-0.3 µM
Method in brief: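 HCT116 cells exposed for 24 h to 0.1, 0.2 or 0.3 μM. Lysed on ice and protein measured by BCA. […] Milk-blocked, probed with anti-LC3A/B or anti-phospho-SQSTM1/p62 (1:1000) plus β-actin, then HRP anti-rabbit and chemiluminescence. Bands normalised to control set to 1. Three independent experiments.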

A549 [5] = experiment: Induction of apoptosis in human A549 cells assessed as late apoptotic cells at 0.3 uM measured after 24 hrs by Annexin V-APC/PI staining based flow cytometry analysis (reference value: 0.86%); assay type: functional
HCT-116 [6] = experiment: Induction of cell cycle arrest in human HCT-116 cells assessed as accumulation of cells at S phase at 0.1 uM measured after 24 hrs by PI/RNase staining based flow cytometry analysis (reference value: 38.29%); assay type: functional
HCT-116 [7] = experiment: Inhibition of cell invasion in human HCT-116 cells measured after 48 hrs by crystal violet staining based fluorescent inverted microscopic analysis; assay type: functional; conditions: dose 0.1-0.3 µM
Method in brief: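 Transwell inserts were coated with Matrigel (1:3 in serum-free medium). HCT116 cells (1×10^4) in serum-free medium went in the upper chamber, with complete medium as stimulus. Treated with 0.1, 0.2 or 0.3 μM or 0.1% DMSO for 48 h at 37 °C. Fixed in 4% paraformaldehyde, stained with 0.1% crystal violet, and imaged. Counts analysed by ImageJ. At least three replicates.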

HCT-116 [8] = experiment: Cytotoxicity against human HCT-116 cells assessed as inhibition of cell proliferation measured after 72 hrs by CCK-8 assay; assay type: functional, cell-based; conditions: HCT-116, 72 h
Method in brief: (§1)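 Cells seeded at 2×10^3 per well and grown overnight in 10% FBS medium: HCT116 in McCoy's 5A, A549 and AGS in F-12K, SK-MES-1 in DMEM. Compounds added at varied concentrations with 0.1% DMSO control, 72 h at 37 °C. 10% CCK-8 for 2 h, then A450 read. Survival = (As−Ab)/(Ac−Ab)×100%. IC50 from curve fitting.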

HCT-116 [9] = experiment: Induction of cell cycle arrest in human HCT-116 cells assessed as accumulation of cells at G0/G1 phase at 0.2 uM measured after 24 hrs by PI/RNase staining based flow cytometry analysis (reference value: 32.88%); assay type: functional
A549 [10] = experiment: Induction of cell cycle arrest in human A549 cells assessed as accumulation of cells at G2/M phase at 0.1 uM measured after 24 hrs by PI/RNase staining based analysis (reference value: 10.22%); assay type: functional
A549 [11] = experiment: Induction of apoptosis in human A549 cells assessed as live cells at 0.2 uM measured after 24 hrs by Annexin V-APC/PI staining based flow cytometry analysis (reference value: 96.91%); assay type: functional
HCT-116 [12] = experiment: Induction of cell cycle arrest in human HCT-116 cells assessed as accumulation of cells at G2/M phase at 0.3 uM measured after 24 hrs by PI/RNase staining based flow cytometry analysis (reference value: 28.83%); assay type: functional
[13] = Selectivity index, ratio of IC50 for human NCM460 cells to IC50 for human HCT-116 cells; assay type: toxicity; conditions: NCM460 cells and HCT-116 cells, read-out: Ratio IC50
Method in brief: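 The selectivity index is IC50 in NCM460 normal colonic epithelial cells (RPMI-1640, 10% FBS) divided by IC50 in HCT116. Both were measured by 72 h CCK-8 viability at 2×10^3 cells/well with A450 read-out.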

HCT-116 [14] = experiment: Induction of cell cycle arrest at G2/M phase in human HCT-116 cells assessed as reduction in Cdc-2 protein expression measured after 48 hrs by Western blot analysis; assay type: functional, cell-based; conditions: dose 0.1-0.3 µM
Method in brief: (§2)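 HCT116 cells given 0.1, 0.2 or 0.3 μM for 48 h, with 0.1% DMSO control. Lysates run on SDS-PAGE and blotted to PVDF. Probed with anti-Cdc2 and anti-Cyclin B1 (1:1000), β-actin as loading control, HRP secondary, and chemiluminescence. Band quantities expressed relative to control set to 1. Three independent experiments.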

[15] = Octanol-water partition coefficient, log P of the compound at pH 7.4 at 4 mg measured after 24 hrs by liquid chromatography; assay type: physicochemical
Method in brief: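 4 mg of compound was dissolved in 1 mL water-saturated n-octanol and held 24 h at room temperature, then centrifuged. The supernatant was mixed with an equal volume of octanol-saturated water, stood 24 h, centrifuged and the phases separated. Phase concentrations were measured by LC standard curves. log P = log(C_octanol/C_water). At least three independent runs.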

A549 [16] = experiment: Induction of cell cycle arrest in human A549 cells assessed as accumulation of cells at S phase at 0.2 uM measured after 24 hrs by PI/RNase staining based analysis (reference value: 24.95%); assay type: functional
A549 [17] = experiment: Induction of apoptosis in human A549 cells assessed as early apoptotic cells at 0.1 uM measured after 24 hrs by Annexin V-APC/PI staining based flow cytometry analysis (reference value: 1.73%); assay type: functional
A549 [18] = experiment: Induction of apoptosis in human A549 cells assessed as early apoptotic cells at 0.3 uM measured after 24 hrs by Annexin V-APC/PI staining based flow cytometry analysis (reference value: 1.73%); assay type: functional
A549 [19] = experiment: Induction of apoptosis in human A549 cells assessed as dead cells at 0.1 uM measured after 24 hrs by Annexin V-APC/PI staining based flow cytometry analysis (reference value: 0.50%); assay type: functional
HCT-116 [20] = experiment: Induction of cell cycle arrest at G2/M phase in human HCT-116 cells assessed as reduction in Cyclin B1 protein expression measured after 48 hrs by Western blot analysis; assay type: functional, cell-based; conditions: dose 0.1-0.3 µM; method in brief: as §2
A549 [21] = experiment: Cytotoxicity against human A549 cells assessed as inhibition of cell proliferation measured after 72 hrs by CCK-8 assay; assay type: functional, cell-based; conditions: A549, 72 h; method in brief: as §1
A549 [22] = experiment: Induction of apoptosis in human A549 cells assessed as early apoptotic cells at 0.2 uM measured after 24 hrs by Annexin V-APC/PI staining based flow cytometry analysis (reference value: 1.73%); assay type: functional
HCT-116 [23] = experiment: Induction of cell cycle arrest in human HCT-116 cells assessed as accumulation of cells at G2/M phase at 0.2 uM measured after 24 hrs by PI/RNase staining based flow cytometry analysis (reference value: 28.83%); assay type: functional
AGS = experiment: Cytotoxicity against human AGS cells assessed as inhibition of cell proliferation measured after 72 hrs by CCK-8 assay; assay type: functional, cell-based; method in brief: as §1

SMILES: COc1ccc(/C=C(/C(=O)N2CCN(c3ccc(C)cc3)CC2)c2cc(OC)c(OC)c(OC)c2)cc1O
- Activity (A549 [1]): 86.04%
- Activity (A549 [2]): 2.78%
- Activity (HCT-116 [3]): 6.31%
- Activity (HCT-116 [4]): Dose-Dependent Effect
- Activity (A549 [5]): 8.87%
- Activity (HCT-116 [6]): 31.95%
- inhibition (HCT-116 [7]): Dose-Dependent Effect
- IC50 (HCT-116 [8]): 227 nM
- Activity (HCT-116 [9]): 34.17%
- Activity (A549 [10]): 5.75%
- Activity (A549 [11]): 76.79%
- Activity (HCT-116 [12]): 88.26%
- selectivity ratio [13]: 4.8
- Activity (HCT-116 [14]): Dose-Dependent Effect
- logD at 24 h [15]: -0.013
- Activity (A549 [16]): 13.76%
- Activity (A549 [17]): 10.34%
- Activity (A549 [18]): 21.09%
- Activity (A549 [19]): 0.83%
- Activity (HCT-116 [20]): Dose-Dependent Effect
- IC50 (A549 [21]): 253 nM
- Activity (A549 [22]): 17.43%
- Activity (HCT-116 [23]): 44.67%
- IC50 (AGS): 574 nM
